The source made the active and inactive calls. The rule behind the calls is not given here.
Tests used:
[1] = target: Cellular tumor antigen p53 (Homo sapiens) (UniProt P04637); test: Activation of p53 in human MCF7 cells assessed as increase in MDM2 mRNA expression at 6 uM incubated for 4 hrs by qRT-PCR analysis; type: cell-based; settings: filed as activator
How it was run: (§1)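 Cells treated with DMSO or 6 µM test compound for 4 h. RNA extracted, cDNA synthesised, transcript measured by TaqMan qRT-PCR and normalised to GAPDH. Averages from triplicates of repeated experiments, with standard deviation.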

MDA-MB-468 [2] = test: Induction of apoptosis in human MDA-MB-468 cells expressing p53 R273H mutant assessed increase in number of Annexin-V stained cells at 6 to 12 uM incubated for 24 hrs by AnnexinV-FITC and PI staining based flow cytometry; type: functional, cell-based; settings: dose 6-12 µM
How it was run: (§2)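 24 h treatment, DMSO control. Cells scraped, washed in PBS, then given fluorochrome-conjugated Annexin V for 15 min at RT in the dark, followed by PI (0.1 µg/ml) in binding buffer. Read by flow cytometry on LSRFortessa. Annexin V-positive cells expressed relative to the DMSO control.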

MCF7 [3] = test: Induction of apoptosis in human MCF-7 cells expressing wild type p53 assessed increase in number of Annexin-V stained cells at 6 to 12 uM incubated for 24 hrs by AnnexinV-FITC and PI staining based flow cytometry; type: functional, cell-based; settings: dose 6-12 µM; how it was run: as §2
CCD-841CoN = test: Cytotoxicity against human CCD841 cells harboring wild type p53 assessed as inhibition of cell growth at 10 to 50 uM incubated for 24 to 72 hrs by WST-1 assay; type: functional, cell-based; settings: dose 10-50 µM, time 24-72 hrs
MDA-MB-231 [4] = test: Induction of apoptosis in human MDA-MB-231 cells expressing p53 R280K mutant assessed as decrease in level of uncleaved PARP1 level at 6 to 12 uM measured after 24 hrs by western blotting analysis; type: functional, cell-based; settings: dose 6-12 µM
How it was run: (§3)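 Cells treated with DMSO or compound at 6 or 12 µM for 24 h, then lysed in Tris-Cl pH 8.0/NaCl/glycerol/NP-40/EDTA buffer with protease inhibitors. 100 µg lysate resolved on 4-12% SDS-PAGE and blotted to PVDF. Probed with anti-PARP or anti-caspase 3, then HRP secondary and ECL. GAPDH reprobe as control.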

MDA-MB-231 [5] = test: Induction of apoptosis in human MDA-MB-231 cells expressing p53 R280K mutant assessed as increase in level of cleaved PARP1 level at 6 to 12 uM measured after 24 hrs by western blotting analysis; type: functional, cell-based; settings: dose 6-12 µM; how it was run: as §3
MDA-MB-468 [6] = test: Induction of apoptosis in human MDA-MB-468 cells expressing p53 R273H mutant assessed as decrease in level of uncleaved PARP1 level at 6 to 12 uM measured after 24 hrs by western blotting analysis; type: functional, cell-based; settings: dose 6-12 µM; how it was run: as §3
MCF7 [7] = test: Antiproliferative activity against human MCF7 cells expressing WT p53 assessed as inhibition of cell growth at 10 to 50 uM incubated for 24 to 72 hrs by WST-1 assay; type: functional, cell-based; settings: dose 10-50 µM, time 24-72 hrs
How it was run: (§4)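 WST-1 proliferation assay. Compound diluted in DMSO so that 10 μl of stock in 1 ml of cells (40,000 cells/ml) gives the test concentration at 1% DMSO. Cells plated at 4,000/well in duplicate and incubated at 37 °C for 24 h or 72 h. Result given as % of the 1% DMSO control.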

MDA-MB-231 [8] = test: Effect on p53 R280K mutant mRNA expression in human MDA-MB-231 cells at 6 uM measured after 4 hrs by qRT-PCR analysis; type: functional, cell-based; how it was run: as §1
MDA-MB-231 [9] = test: Antiproliferative activity against human MDA-MB-231cells expressing p53 R280K mutant assessed as inhibition of cell growth at 10 to 50 uM incubated for 24 hrs by WST-1 assay; type: functional, cell-based; settings: dose 10-50 µM; how it was run: as §4
MDA-MB-231 [10] = test: Cell cycle arrest in human MDA-MB-231 cells expressing p53 R280K mutant assessed as accumulation of cells at G1 phase at 6 uM measured after 24 hrs by PI staining based flow cytometry (reference value: 42.9%)
MDA-MB-468 [11] = test: Antiproliferative activity against human MDA-MB-468 cells transfected with non-specific siRNA assessed as inhibition of cell growth at 5 to 25 uM measured after 24 hrs by WST-1 assay; type: functional, cell-based; settings: dose 5-25 µM
How it was run: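 MDA-MB-468 cells plated at 50-60% confluence 24 h before transfection. p53 SMARTpool or non-specific siRNA (0.430 nmol) given with Lipofectamine 2000 in Opti-MEM for 5 h, repeated after 24 h. Drug or DMSO added 72 h after the first transfection. Proliferation read by WST-1, % of DMSO control.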

MDA-MB-468 [12] = test: Cell cycle arrest in human MDA-MB-468 cells expressing p53 R273H mutant assessed as accumulation of cells at G1 phase at 6 uM measured after 24 hrs by PI staining based flow cytometry (reference value: 30.6%); type: functional
MCF7 [13] = test: Cell cycle arrest in human MCF7 cells expressing wild type p53 assessed as accumulation of cells at G2/M phase at 6 uM measured after 24 hrs by PI staining based flow cytometry (reference value: 21.3%); type: functional
MDA-MB-231 [14] = test: Induction of apoptosis in human MDA-MB-231 cells expressing p53 R280K mutant assessed fold increase in number of Annexin-V stained cells at 6 to 12 uM incubated for 24 hrs by AnnexinV-FITC and PI staining based flow cytometry relative to control; type: functional; settings: dose 6-12 µM; how it was run: as §2
MDA-MB-436 = test: Antiproliferative activity against human p53-null MDA-MB-436 cells assessed as inhibition of cell growth at 10 to 50 uM measured after 24 to 72 hrs by WST-1 assay; type: functional, cell-based; settings: dose 10-50 µM, time 24-72 hrs; how it was run: as §4
[15] = system: Cellular tumor antigen p53 (Homo sapiens), P04637 [R280K]; test: Reactivation of transactivation function to p53 R280K mutant in human MDA-MB-231 cells assessed as ATM activation by measuring increase in phosphorylation of ATM at serine 1981 residue at 6 uM measured after 24 hrs by immunoblot analysis; type: cell-based; settings: filed as activator
How it was run: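 DMSO or 6 µM for 24 h. 250 µg of lysate run on 4-12% SDS-PAGE, blot probed with anti-pATM Ser1981 (1:500), then anti-mouse HRP secondary with ECL detection. GAPDH reprobe as control. Triplicate experiments.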

MCF7 [16] = test: Downregulation of p53 expression in human MCF7 cells at 6 to 12 uM measured after 24 hrs by immunoblot analysis; type: functional, cell-based; settings: dose 6-12 µM
How it was run: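 24 h exposure to 6 or 12 μM, DMSO control. Lysis in Tris pH 8.0/NaCl/glycerol/NP-40/EDTA buffer with protease inhibitors. 20 µg (MDA-MB-231, MDA-MB-468) or 50 µg (MCF-7) of lysate run on 4-12% SDS-PAGE. Blot probed with p53 DO-1, GAPDH used for reprobe/loading. Triplicate experiments.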

MDA-MB-468 [17] = test: Induction of apoptosis in human MDA-MB-468 cells expressing p53 R273H mutant assessed fold increase in number of Annexin-V stained cells at 6 to 12 uM incubated for 24 hrs by AnnexinV-FITC and PI staining based flow cytometry relative to control; type: functional; settings: dose 6-12 µM; how it was run: as §2

[Se]=C=NCCC12CC3CC(CC(C3)C1)C2
Activity [1]: Active | Activity (MDA-MB-468 [2]): Active | Activity (MCF7 [3]): inactive | Activity (CCD-841CoN): inactive | Activity (MDA-MB-231 [4]): Active | Activity (MDA-MB-231 [5]): Active | Activity (MDA-MB-468 [6]): Active | Activity (MCF7 [7]): Active | Activity (MDA-MB-231 [8]): inactive

S=C=NCCCC12CC3CC(CC(C3)C1)C2
Activity (MDA-MB-231 [9]): Dose-Dependent Effect | Activity (MDA-MB-231 [10]): 48.2% | Activity [1]: Active | Activity (MCF7 [3]): inactive | Activity (CCD-841CoN): inactive | Activity (MDA-MB-468 [11]): Active | Activity (MDA-MB-231 [4]): Active | Activity (MDA-MB-231 [5]): Active | Activity (MDA-MB-468 [12]): 53.2% | Activity (MCF7 [13]): 24.3% | fold change (FC) (MDA-MB-231 [14]): 2 | Activity (MDA-MB-468 [6]): Active | Activity (MCF7 [7]): Active | Activity (MDA-MB-231 [8]): inactive | Activity (MDA-MB-436): inactive | Activity [15]: Active | inhibition (MCF7 [16]): inactive | fold change (FC) (MDA-MB-468 [17]): 2
